Screening data as filed in PubChem.
Only some compounds are listed: those with a hit (about 2.4% of all), similar ones and a draw of the others.
Apaf1 inhib: human Apaf-1 inhibition | hit rate 0.71% among 330,000 | reconstituted apoptosome caspase-3 activity, DEVD-Rh110 fluorescence | inhibition, % at 20 µM | O14727; active means inhibition of at least 40% at 20 µM;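 further: plate controls were DMSO wells for no effect and DEVD-CHO caspase inhibitor wells for full effect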
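Material: biochemical Apaf-1 apoptosome reconstitution. Medium: Hepes buffer, pH 7.5. Also added: cytochrome c activation, bis-DEVD rhodamine 110 substrate. Timing: 30 min compound preincubation, 50 min activation, room temperature. Measured by: rhodamine 110 fluorescence at Ex 480/Em 540 nm.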
TCR-CD3 inh: human TCR-CD3 binding inhibition. TAMRA-labeled TCR probe fluorescence, biochemical. inhibition, % at 9.4 µM. hit rate 0.37% among 360,000. AID 651800; in the data active means inhibition above about 19%;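 further: recombinant mutant TCR 2C K166C tagged with TAMRA read by polarization; 0% = receptor in buffer alone and 100% = receptor with positive control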
GSTO1 inh: counter-screen for RBBP9 inhibitors: inhibitors of human GSTO1. P78417. recombinant GSTO1, activity-based probe fluorescence polarization. inhibition, % at 5.96 µM. hit rate 1.1% among 300,000;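 active means inhibition above the campaign mean inhibition plus 3 SD, cut at about 35% in these data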;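 further: 0% = GSTO1-1 with DMSO and 100% = wells lacking GSTO1-1 enzyme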
SIAE inh: inhibitors of human sialic acid acetylesterase SIAE; inhibition, % at 9.66 µM; hit rate 0.69% among 370,000; AID 1053197; SIAE FP-Rh probe binding, fluorescence polarization; Q9HAT2;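 active means inhibition above a cutoff: mean of compounds within the control limits plus 3 SD of those, cut at about 17% in these data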;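 further: 0% = plate median of compound wells and 100% = probe without SIAE protein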
Target sequence (Q9HAT2 whole entry, looked up): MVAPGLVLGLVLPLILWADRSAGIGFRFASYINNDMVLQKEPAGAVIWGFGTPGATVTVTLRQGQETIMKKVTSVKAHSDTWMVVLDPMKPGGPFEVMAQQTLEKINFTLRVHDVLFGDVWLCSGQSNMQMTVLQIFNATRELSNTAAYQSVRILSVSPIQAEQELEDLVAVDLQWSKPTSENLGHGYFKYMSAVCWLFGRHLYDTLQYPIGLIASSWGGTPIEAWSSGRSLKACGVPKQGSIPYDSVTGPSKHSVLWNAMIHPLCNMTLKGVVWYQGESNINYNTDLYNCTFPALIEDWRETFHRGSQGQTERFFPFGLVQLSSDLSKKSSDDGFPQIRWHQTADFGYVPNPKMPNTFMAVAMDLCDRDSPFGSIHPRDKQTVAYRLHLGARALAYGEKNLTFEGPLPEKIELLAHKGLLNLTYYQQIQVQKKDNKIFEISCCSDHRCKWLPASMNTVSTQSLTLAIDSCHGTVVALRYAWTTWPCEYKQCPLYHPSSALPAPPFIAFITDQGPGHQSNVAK
PAD4 FP inh: blocks human protein arginine deiminase 4; Q9UM07; recombinant PAD4, RCA probe fluorescence polarization; inhibition, % at 6.36 µM; hit rate 0.41% among 330,000;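 active means percent inhibition above a cutoff equal to the mean of all tested compounds plus 3 SD, cut at about 15% in these data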;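 further: 0% = PAD4 with RCA probe and DMSO and 100% = probe without PAD4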
TDP2 absorb: TDP2 (human) inhibition, absorbance primary screen. inhibition, % at 12.8 µM. hit rate 0.34% among 370,000. recombinant TDP2, T5PNP hydrolysis, p-nitrophenol absorbance 415 nm. O95551;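 active means inhibition above the mean of all tested compounds plus 3 SD, set per campaign, cut at about 25% in these data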;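 further: 0% = DMSO with enzyme and 100% = buffer with substrate but no TDP2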
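Test system: human TDP2 enzyme; Input: 120 nM TDP2 per well; Buffer or medium: Mg2+-containing Tris-HCl buffer, pH 7.5; Reagent: 5 mM T5PNP; Dosing: 12.8 µM single point, 1% DMSO; Incubation: reaction 2 h, 37 °C; Detection: p-Nitrophenol epi absorbance; Read-out: % inhibition relative to enzyme-containing and enzyme-free wells; Replicates: single well per compound.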
TDP2 confirm: confirmation of human TDP2 inhibitors; recombinant human TDP2, absorbance read-out; shares compounds with TDP2 absorb; AID 743263; inhibition, % at 12.8 µM; hit rate 22% among 1,100; in the data active means inhibition above about 25%;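 further: 0% = vehicle with enzyme and 100% = no enzyme buffer only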
* = called active by the depositor; . = no result shown.

SMILES | Apaf1 inhib | TCR-CD3 inh | GSTO1 inh | SIAE inh | PAD4 FP inh | TDP2 absorb | TDP2 confirm
COc1ccccc1C(=O)COC(=O)C(CCSC)NC(=O)COc1ccccc1 (stereo not given) | 17 | 10 | 14 | 2 | 0 | 25* | 1
CCN1CCN(c2ccc(NC(=O)c3ccc4c(c3)OCCO4)cc2C)CC1 | 0 | -1 | . | 7 | . | -3 | .
CCOC(=O)C1=C(COC(=O)c2sccc2C)NC(=O)NC1C (stereo not given) | -6 | 0 | . | -7 | 4 | 1 | .
CNC(=S)N/N=C(\C)c1ccc(-n2ccnc2)cc1 | -11 | 5 | -5 | -1 | 1 | 0 | .
CC(C)CC(=O)N1CCN(Cc2ccc(C(F)(F)F)cc2)CC1 | 5 | -1 | 8 | -1 | -3 | 30* | 12
O=C(Cc1cccs1)Nc1ccc(Cl)cc1 | -6 | -1 | 9 | 2 | 2 | -4 | .
CC(=O)c1ccc(NC(=O)N2CCc3ccccc3C2)cc1 | 10 | 0 | -1 | -4 | -1 | 27* | 6
CN1C2CCC1CC(N(CCc1ccccc1)C(=O)c1ccc(Cl)cc1)C2 (stereo not given) | 3 | 1 | 0 | 2 | 0 | 28* | 7
O=C(N/N=C/c1cc(Br)c(O)c(Br)c1)C1CC1 | -7 | -1 | 2 | 1 | 0 | 1 | .
CC1=NOC2(C1)/C(=N/O)CCC/C2=N\O (stereo not given) | -2 | 9 | -1 | 0 | -2 | -14 | .
O=C(NC1CC2CCCC(C1)N2C(=O)Nc1cccc(F)c1)C1CC1 (stereo not given) | 0 | 9 | -1 | 1 | -1 | 28* | 13
C=CCn1c(SCc2c(F)c(F)c(F)c(F)c2F)nc(O)cc1=O | -17 | 3 | 0 | -6 | -3 | 43* | 8
Cc1ccc(-c2csc3ncnc(N4CCN(S(=O)(=O)c5ccc(C#N)cc5)CC4)c23)cc1 | . | -4 | . | -5 | . | 2 | .
Cc1cc(C)c(S(=O)(=O)N2CCN(C(=O)c3ccc4c(c3)OCO4)CC2)c(C)c1 | 9 | 5 | 0 | 5 | -2 | 29* | -5
COC(=O)c1cc(NS(=O)(=O)c2ccc(N3CCOCC3)c(NC(C)=O)c2)cc(C(=O)OC)c1 | -3 | 5 | 0 | -2 | -2 | 1 | .
CC(C)CC(=O)N1CCN(Cc2ccc(Cl)cc2)CC1 | -6 | -1 | 1 | -2 | -3 | 26* | 1
Cc1ccccc1-n1ncc2c1CC(C)(C)CC2NC(=O)CCn1cncn1 (stereo not given) | 2 | -2 | . | 10 | . | 82* | 5
O=S(=O)(Nc1ccccc1O)c1cccc2cccnc12 | 0 | 6 | 14 | -1 | -1 | -1 | .
COc1ccc(OC)c(C(c2c(C)[nH][nH]c2=O)c2c(C)[nH][nH]c2=O)c1 | 8 | -6 | 16 | 3 | -9 | 50* | 8
Cc1c(O)ccc2c(CC(=O)N[C@@H](Cc3ccc(O)cc3)C(=O)O)cc(=O)oc12 | 5 | 0 | . | -2 | . | 31* | 4
O=C(N/N=C/c1ccccn1)c1ccc([N+](=O)[O-])cc1Cl | -6 | -12 | 6 | -8 | 1 | -3 | .
COc1ccc(S(=O)(=O)N2CCOCC2)cc1N(C)S(=O)(=O)c1ccc(C)cc1 | 6 | -5 | 3 | 2 | -1 | -5 | .
O=C(N[C@@H](Cc1ccccc1)c1nc2ccccc2[nH]1)c1ccc([N+](=O)[O-])cc1 | . | 5 | . | 5 | . | 25* | 5
CCn1c(CSc2nc3ccccc3s2)nnc1SCC(=O)c1ccc(Cl)cc1 | 6 | -3 | 11 | -1 | -1 | 0 | .
CS(=O)(=O)c1cnc(-c2ccccc2)nc1Oc1ccc(F)cc1 | -1 | 3 | 1 | -3 | -3 | 4 | .
Cc1nn(-c2ccccc2)c2c1C(c1cccs1)C(C#N)=C(N)O2 (stereo not given) | -10 | . | 16 | . | 6 | . | .
COc1ccccc1-c1ccc(SCC(=O)NC2CCCC2)nn1 | 0 | -4 | -4 | -7 | -2 | 37* | -10
O=C(CCN1C(=O)/C(=C/c2ccccc2)SC1=S)NC1CCS(=O)(=O)C1 (stereo not given) | -1 | 4 | 11 | 5 | 1 | 2 | .
